The record followed here is ChEMBL document CHEMBL6071141, “In vitro and in vivo evaluation of Bombesin-MMAE conjugates for targeted tumour therapy” (Eur J Med Chem, 2024).

Structures are written as SMILES. Numbered stars: 1 amine (or outer) side, 2 acyl side, 3 side chain; on linkers, the order of the positions; unused ones are H or OH. Bridge positions count the residues as written; N and C are the ends. Square brackets hold non-standard residues; d marks the D form. Peptide text beside a SMILES is read from it. I, II: the chains in the order shown. * marks the point of attachment. Hexanoyl(6-succinimido-3yl) = O=C1CC([*:1])C(=O)N1CCCCCC(=O)[*:2]; Trp(3a,7a-dihydro) = N[C@@H](CC1=CNC2C=CC=CC12)C(=O)O; Dolaproine = CO[C@@H]([C@@H]1CCCN1)[C@@H](C)C(=O)O; Dil = CC[C@H](C)[C@H](NC)[C@@H](CC(=O)O)OC; PABC = O=C(OCc1ccc(N[*:1])cc1)[*:2]; X3 = C[C@@H](N*)[C@@H](O)c1ccccc1; Cit = NC(=O)NCCC[C@H](N)C(=O)O; PEG4 = NCCOCCOCCOCCOCCC(=O)O; NMeV = CN[C@H](C(=O)O)C(C)C; Nle = CCCC[C@H](N)C(=O)O

The nature of data set [1]: Cytotoxicity against human PC-3 cells assessed as inhibition of cell growth incubated for 72 hrs by CellTiter 96 aqueous assay. Format: toxicity, cell-based. The method in brief: (§1)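 PC-3 or MDA-MB-231 cells were treated the day after seeding with serial dilutions, from 2000 nM for conjugates and 100 nM for MMAE, for 72 h. Then the assay was stopped, or run 72 h more after a medium change (single) or re-treatment (double). Controls got 0.05 % DMSO. Read-out was MTS absorbance at 490 nm after 90 min. IC50 by non-linear regression; ≥2 experiments, triplicates.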

Data set [2] is described as follows: Cytotoxicity against human cells MDA-MB-231 assessed as inhibition of cell growth incubated for 72 hrs by CellTiter 96 aqueous assay. Format: toxicity, cell-based. The following applies: MDA-MB-231 cells. The method in brief: as §1
Data set [3] in a line: Cytotoxicity against human PC-3 cells assessed as inhibition of cell growth incubated with compound for 72 hrs followed by further incubated for 72 hrs (single treatment) by CellTiter 96 aqueous assay. The format is toxicity, cell-based. A digest of the protocol:
as §1

Data set [4] can be described thus: Cytotoxicity against human PC-3 cells assessed as inhibition of cell growth incubated for 72 hrs and followed by treated with compound continued incubation for further 72 hrs (double treatment) after retreatment of compound by CellTiter 96 aqueous assay. The format is toxicity, cell-based. A digest of the protocol: as §1
Data set [5] is described as follows: Cytotoxicity against human MDA-MB-231 cells assessed as inhibition of cell growth incubated with compound for 72 hrs followed by further incubated for 72 hrs (single treatment) by CellTiter 96 aqueous assay. Format: toxicity, cell-based. A digest of the protocol: as §1
A short description of data set [6]: Cytotoxicity against human MDA-MB-231 cells assessed as inhibition of cell growth incubated for 72 hrs and followed by treated with compound continued incubation for further 72 hrs (double treatment) after retreatment of compound by CellTiter 96 aqueous assay. Format: toxicity, cell-based. The method in brief:
as §1

Data set [7] is described as follows: Metabolic stability in mouse plasma assessed as half life at 5 uM measured upto 24 hrs by LC-HRMS analysis. The format is ADME, cell-free. A digest of the protocol: (§2)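 Conjugates at 5 μM were incubated in human or mouse plasma at 37 °C, in duplicate. Samples were taken at t0, 0.25, 0.5, 1, 2, 4 and 24 h and quenched with 1 % formic acid in MeCN (2× volume). After centrifugation (14000 rpm, 4 °C), supernatants were diluted 1:1 with water and analysed by LC-HRMS.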

Data set [8] is described as follows: Metabolic stability in human plasma assessed as half life at 5 uM measured upto 24 hrs by LC-HRMS analysis. Format: ADME, cell-free. A digest of the protocol: as §2
In data set [9] the target is T1, Gastrin-releasing peptide receptor (Homo sapiens, UniProt P30550). As to the kind of experiment: Displacement of 125 I- [Tyr4] from bombesin receptor 2 in human PC-3 cells assessed as inhibition by radioligand displacement assay. Format: cell-based. The method in brief:
(§3)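 Competition binding on membrane preparations from PC-3 or MDA-MB-231 cells against ¹²⁵I-[Tyr⁴]-bombesin, with conjugates at 10 μM–10 pM. IC50 was taken as the concentration giving 50 % inhibition of tracer binding.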
For orientation: Loss of bound radioactivity is the signal in a displacement assay; it reports binding, not function.

Data set [10] concerns the target T1, Gastrin-releasing peptide receptor. As to the kind of experiment: Displacement of 125 I- [Tyr4] from bombesin receptor 2 in human MDA-MB-231 cells assessed as inhibition by radioligand displacement assay. The format is cell-based. A digest of the protocol: as §3
Data set [11] in a line: Displacement of 125 I- [Tyr4] from bombesin receptor 1 (unknown origin) assessed as inhibition by radioligand competitive binding assay. Set-up: species or system Homo sapiens.
The target in data set [12] is T1, Gastrin-releasing peptide receptor. As to the kind of experiment: Displacement of 125 I- [Tyr4] from bombesin receptor 2 (unknown origin) assessed as inhibition by radioligand competitive binding assay.
The target in data set [13] is T2, Bombesin receptor subtype-3 (Homo sapiens, UniProt P32247).
T2 sequence (P32247 whole entry): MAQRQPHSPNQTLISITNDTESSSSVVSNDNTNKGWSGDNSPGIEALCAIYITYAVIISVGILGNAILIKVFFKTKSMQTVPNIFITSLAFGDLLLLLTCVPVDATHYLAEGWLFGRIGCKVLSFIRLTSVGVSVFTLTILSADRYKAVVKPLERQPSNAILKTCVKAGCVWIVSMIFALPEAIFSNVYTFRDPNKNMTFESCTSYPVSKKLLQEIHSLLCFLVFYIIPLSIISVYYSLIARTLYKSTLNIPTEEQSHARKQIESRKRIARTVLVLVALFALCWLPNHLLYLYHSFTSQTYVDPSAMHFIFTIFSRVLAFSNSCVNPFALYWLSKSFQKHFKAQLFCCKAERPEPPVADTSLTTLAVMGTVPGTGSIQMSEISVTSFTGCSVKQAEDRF
As to the kind of experiment: Displacement of 125 I- [Tyr4] from bombesin receptor 3 (unknown origin) assessed as inhibition by radioligand competitive binding assay.

Broadly, the IC50 is the concentration that gives 50% inhibition. One may read the half-life as the time in which the quantity being followed falls by half.

T1 sequence (P30550 whole entry): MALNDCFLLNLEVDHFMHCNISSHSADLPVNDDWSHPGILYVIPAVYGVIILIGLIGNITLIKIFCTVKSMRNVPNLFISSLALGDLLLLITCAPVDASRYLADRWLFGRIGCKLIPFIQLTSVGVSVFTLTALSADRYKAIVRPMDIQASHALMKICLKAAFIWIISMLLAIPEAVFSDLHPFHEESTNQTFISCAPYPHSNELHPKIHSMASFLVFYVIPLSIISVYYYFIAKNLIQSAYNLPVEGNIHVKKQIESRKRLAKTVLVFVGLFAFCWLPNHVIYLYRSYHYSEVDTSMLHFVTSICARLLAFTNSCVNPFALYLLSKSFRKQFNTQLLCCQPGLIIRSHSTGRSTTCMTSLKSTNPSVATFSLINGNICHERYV

On to `CC[C@H](C)[C@@H]([C@@H](CC(=O)N1CCC[C@H]1[C@H](OC)[C@@H](C)C(=O)N[C@H](C)[C@@H](O)c1ccccc1)OC)N(C)C(=O)[C@@H](NC(=O)[C@H](C(C)C)N(C)C(=O)OCc1ccc(NC(=O)[C@H](CCCNC(N)=O)NC(=O)[C@@H](NC(=O)CCCCCN2C(=O)CC(SC[C@H](NC(C)=O)C(=O)N[C@H](Cc3ccccc3)C(=O)N[C@@H](CCC(N)=O)C(=O)N[C@@H](Cc3c[nH]c4ccccc34)C(=O)N[C@@H](C)C(=O)N[C@H](C(=O)NCC(=O)N[C@@H](Cc3c[nH]cn3)C(=O)N[C@@H](CC(C)C)[C@@H](O)CC(=O)N[C@@H](CC(C)C)C(N)=O)C(C)C)C2=O)C(C)C)cc1)C(C)C` (stereo partly specified), for which the IC50 at 72 h in [1] was 718 nM; in data set [2], 888 nM. Besides, the IC50 at 144 h in [3] amounted to 101 nM; in data set [4], 92.1 nM; in data set [5], 202 nM; in data set [6] it was 155 nM. The half-life at 5 µM in data set [7] was 0.12 h; in data set [8], 8.2 h.

Regarding `CCCC[C@H](NC(=O)[C@H](CC(C)C)NC(=O)[C@H](Cc1c[nH]cn1)NC(=O)CNC(=O)[C@@H](NC(=O)[C@H](C)NC(=O)[C@H](CC1=CNC2C=CC=CC12)NC(=O)[C@H](CCC(N)=O)NC(=O)[C@H](CC(N)=O)NC(=O)CCOCCOCCOCCOCCNC(=O)[C@H](CSC1CC(=O)N(CCCCCC(=O)N[C@@H](CCC(=O)O)C(=O)N[C@H](C(=O)N[C@@H](CCCNC(N)=O)C(=O)Nc2ccc(COC(=O)N(C)[C@H](C(=O)N[C@H](C(=O)N(C)[C@@H]([C@@H](C)CC)[C@@H](CC(=O)N3CCC[C@H]3[C@H](OC)[C@@H](C)C(=O)N[C@H](C)[C@@H](O)c3ccccc3)OC)C(C)C)C(C)C)cc2)C(C)C)C1=O)NC(C)=O)C(C)C)C(N)=O` (stereo partly specified) (I: Ac-C[PEG4]NQ[Trp(3a,7a-dihydro)]AVGHL[Nle]-NH2 / II: EV[Cit][PABC][NMeV]V[Dil][Dolaproine]-X3; linker I:1-II:N via Hexanoyl(6-succinimido-3yl)), the IC50 at 72 h in [1] came out at 64.1 nM; in data set [2] it was 344 nM. The IC50 at 144 h in [3] stood at 18.2 nM; in [4], 12.6 nM; in data set [5], 60.1 nM; in data set [6], 52.7 nM. Further, the IC50 was determined as 101 nM in data set [9] and 97.4 nM in data set [10].

Regarding `CC(=O)N[C@@H](CS)C(=O)N[C@H](Cc1ccccc1)C(=O)N[C@@H](CCC(N)=O)C(=O)N[C@@H](Cc1c[nH]c2ccccc12)C(=O)N[C@@H](C)C(=O)N[C@H](C(=O)NCC(=O)N[C@@H](Cc1c[nH]cn1)C(=O)N[C@@H](CC(C)C)[C@@H](O)CC(=O)N[C@@H](CC(C)C)C(N)=O)C(C)C`, the IC50 in data set [11] was more than 10000 nM; in data set [12], 20.5 nM; in data set [13], more than 1000 nM. Also, the half-life at 5 µM in [7] and in data set [8] was not below 5 h each time.
